How the values were obtained:
Format in all cases: cell-based, human
H108 fibroblasts = assay: Immunoblotting of total cell extracts; settings: H108 fibroblasts; 2.5 μM WX8 or 2 μM Adriamycin 24 h
Outline: (§1)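 Cells were cultured with 2.5 μM test compound for up to 96 h, and attached plus unattached cells were pooled. Whole-cell RIPA lysates were run on 4–12% Bis-Tris gels, transferred to nitrocellulose and blocked in 5% milk/TBS. Primary antibodies went on overnight at 4°C, followed by infrared secondary antibodies and imager quantitation. Each blot carried untreated U2OS as a shared standard, with Ponceau-S histones for normalization and lighter exposures for quantitation. Adriamycin for 24 h (NTERA-2 1 μM, H108 2 μM) served as a DNA-break control.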

NTERA-2 ECCs = assay: Immunoblotting of total cell extracts; settings: NTERA-2, 1 μM Adriamycin, 24 h
Outline: as §1

NTERA-2 ECC [1] = assay: Live cells / PCD by FACS of nonpermeabilized cells stained with annexin-V and PI
Outline: (§2)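 Cells were seeded so that vehicle wells stayed subconfluent, then treated with a range of test compound concentrations for 4 days. Without permeabilization, they were stained with annexin-V-FITC and propidium iodide and analysed by flow cytometry. Double-negative cells (Q3) were scored as live and Q1+Q2 as programmed death. Vehicle was set to 100% viable and 0% dead. Results are the mean of three independent assays with SEM; group averages and ratios are derived from the IC50s.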

[2] = tested on: HFF-1 normal skin fibroblast; assay: as above; settings: Homo sapiens, HFF-1, read-out: IC50 Live Cells
Outline: as §2

NTERA-2 ECC [3] = assay: Cells with <2N DNA by FACS of permeabilized cells stained with PI; settings: Homo sapiens, NTERA2, read-out: IC50 DNA (50% of cells with <2N DNA)
Outline: (§3)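 Cells were exposed to a range of test compound concentrations alongside vehicle (DMSO) controls. They were then permeabilized, stained with propidium iodide, and DNA content was read by flow cytometry. IC50 is the concentration at which 50% of cells hold <2N DNA, from 3 independent repetitions with SEM. Line averages and differentiated/pluripotent ratios are derived from these IC50s. NTERA-2 was also run as a time course at 5 μM, normalized to vehicle at each time point.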

[4] = tested on: HFF-1 normal skin fibroblast; assay: as above; settings: Homo sapiens, HFF-1, read-out: IC50 DNA (50% of cells with <2N DNA)
Outline: as §3

| IC50 (NTERA-2 ECC [1]; Homo sapiens, NTERA2, 96 h, read-out: IC50 Live Cells) [nM] | IC50 (NTERA-2 ECC [3]) [nM] | SMILES | CASP3 cleavage (H108 fibroblasts) | PARP cleavage (H108 fibroblasts) | CASP3 cleaved (NTERA-2 ECCs) [%] | Effectiveness relative to WX8 (NTERA-2 ECC [1]; NTERA-2 cells) | IC50 [2] [µM] | IC50 [4] [µM] |
| --- | --- | --- | --- | --- | --- | --- | --- | --- |
|  |  | COc1cccc2c1C(=O)c1c(O)c3c(c(O)c1C2=O)C[C@@](O)(C(=O)CO)C[C@@H]3O[C@H]1C[C@H](N)[C@H](O)[C@H](C)O1 [Adriamycin, doxorubicin] | Neither WX8 nor Adriamycin induced cleavage | Neither WX8 nor Adriamycin induced cleavage | > 90 |  |  |  |
| 200 | 400 | Cc1cccc(/C=N/Nc2cc(N3CCOCC3)nc(OCCc3ccccn3)n2)c1 [Apilimod] |  |  |  | about 10 times | > 10 | > 10 |
